# Results gathered from unrelated publications.
# Each line is one published result; the experiments were not run side by side. pIC50: −log10 of the molar value.
# Cell line: THP-1
SMILES,observed,mode,technique,time,setting,quantity,result
CC(CCc1ccc(O)cc1)NCCc1ccc(O)c(O)c1 (centres unmarked),TNF-α release,inhibitor,,17 h,LPS-stimulated,pIC50,6.29
Nc1nc(Nc2ccc3c(c2)CC[C@@H](N2CCCC2)CC3)nn1-c1cc2c(nn1)-c1ccccc1CCC2,cell growth or viability,,trypan blue,72 h,,pIC50,5.59
COc1cccc2c1C(=O)c1c(O)c3c(c(O)c1C2=O)C[C@@](O)(C(=O)CO)C[C@@H]3O[C@H]1C[C@H](N)[C@H](O)[C@H](C)O1,cell growth or viability,,MTT,72 h,,pIC50,5.49
CC[C@@H](C)[C@H](N)C(=O)N1Cc2ccccc2C1,cell growth or viability,,ATP luminescence,,,pIC50,5.77
COc1cc(-c2nc(C(=O)Nc3nnc(-c4cc5ccccc5n4C)s3)cc3c2[nH]c2ccccc23)cc(OC)c1OC,cell growth or viability,,MTT,72 h,,pIC50,5.06
CC(C)(C)NCC(O)c1cc(O)cc(O)c1 (centres unmarked),TNF-α release,inhibitor,,17 h,LPS-stimulated,pIC50,5.66
Cn1c(-c2nnc(NC(=O)c3cc4c([nH]c5ccccc54)c(-c4ccccc4)n3)s2)cc2ccccc21,cell growth or viability,,MTT,72 h,,pIC50,4.85
CC(C)(C)c1ccc(S(=O)(=O)/C=C/C#N)cc1,TNF-α release,inhibitor,,17 h,LPS-stimulated,pIC50,6.13
O=C(Nc1nnc(-c2cc3ccccc3[nH]2)s1)c1cc2c([nH]c3ccccc32)c(-c2ccc(Cl)cc2)n1,cell growth or viability,,MTT,72 h,,pIC50,5.36
Cc1cnc(-c2ccc(-c3ccc(NC(=O)Nc4c(F)cc(F)cc4F)cc3F)c3c2C(=O)NC3)[nH]1,cell growth or viability,,,,,pIC50,8.41
NCCc1c[nH]cn1,TNF-α release,inhibitor,ELISA,17 h,LPS-stimulated,pIC50,6.15
Nc1ncc(-c2cnn(C3CCNCC3)c2)cc1-c1nnc(CC2CC2)o1,cell growth or viability,,trypan blue,72 h,,pIC50,6.79
C#CCSc1nc(Sc2nnnn2-c2ccccc2)c2nnn(Cc3ccc(OC)cc3)c2n1,cell growth or viability,,MTS,6 days,,pIC50,5.60
CCC(NC(C)C)C(O)c1ccc(O)c(O)c1 (centres unmarked),TNF-α release,inhibitor,,17 h,LPS-stimulated,pIC50,5.68
N[C@@H](CC(=O)N1CCN(C(c2ccc(F)cc2)c2ccc(F)cc2)CC1)C(=O)N1Cc2ccccc2C1,cell growth or viability,,ATP luminescence,48 h,,pIC50,5.56
O=C(Nc1nnc(-c2cc3ccccc3[nH]2)s1)c1cc2c([nH]c3ccccc32)c(-c2ccc(F)cc2)n1,cell growth or viability,,MTT,72 h,,pIC50,5.21
O=C(/C=C/C=C/c1ccc2c(c1)OCO2)N1CCCCC1,cell growth or viability,,MTT,48 h,,IC50,> 50 µg/mL
CCn1c(-c2nnc(NC(=O)c3cc4c([nH]c5ccccc54)c(-c4ccc(C)cc4)n3)s2)cc2ccccc21,cell growth or viability,,MTT,72 h,,pIC50,4.41
O=[N+]([O-])c1c[nH]nc1-c1nc(-c2ccc(Oc3ccc(I)cc3)cc2)no1,cell growth or viability,,LDH,24 h,,IC50,> 50 µg/mL
CNCC(O)c1ccc(O)c(O)c1 (racemic),TNF-α release,inhibitor,,17 h,LPS-stimulated,pIC50,6.82
